Results as given in the array DNA melting data of Ke et al. (doi:10.1101/2024.01.08.574731).

How the values were obtained:
[1] = folding enthalpy; higher = less favourable; fluorescence melt of hairpins on a sequencing array, two-state fit; details: sodium 0.088 M
In short: (§1)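 In 50 mM Na-HEPES pH 8.0 containing 25 mM NaCl, hairpins from the library on a sequenced MiSeq flow cell were imaged for Cy3 fluorescence at 2.5 °C steps up to 60 °C, with Cy3 and quencher oligos annealed. After normalisation to pre-quench Cy3 and to control constructs, two-state fits with bootstrapping gave melting temperature and folding enthalpy. Four replicates were combined by inverse-variance weighting, and fitted temperatures were shifted up by 9.35 °C to match UV melts.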

[2] = melting temperature; fluorescence melt of hairpins on a sequencing array, two-state fit, raised by 9.35 °C to match UV melts; details: sodium 0.088 M
In short: as §1

Sequence	folding enthalpy [1]	Tm [2]
GCCACTGGAAACAGTGAC (.(((((....))))).)	-18.9 kcal/mol	46.3 °C
GGTGATGGAAACGTCATC (.(((.(....).))).)	-26.4 kcal/mol	34.7 °C
GATCAAGCGATTGATC ((((((....))))))	-39.6 kcal/mol	48 °C
GTCAGACGAAAGTCCGAC (((.(((....))).)))	-26.5 kcal/mol	48.6 °C
GCAGCAGGAAACCGCTGC (((((.(....).)))))	-41.3 kcal/mol	58.1 °C
GCTTGGCGAAAGCCGTGC ((..(((....)))..))	-15.3 kcal/mol	53.4 °C
GGTACCGAAAGGTTAACC ((((((....)))..)))	-17.3 kcal/mol	38.6 °C
GCACTCGAAAGAGTTGC ((((((....))).)))	-22.3 kcal/mol	51.4 °C
GAACCGGAAACGGTTC ((((((....))))))	-33 kcal/mol	67.4 °C
GCCCGTGGAAACACAGGC (((.(((....))).)))	-29.8 kcal/mol	50.4 °C
GATCTGCCACAGATC ((((((...))))))	-31.8 kcal/mol	48.9 °C
GAGTCACCGAAAGGTCTC (((..(((....))))))	-12.6 kcal/mol	28.1 °C
GTGCGAGGAAACCCGCAC (((((.(....).)))))	-34.6 kcal/mol	58.1 °C
GAGGAAGAAATTCCTC ((((((....))))))	-25 kcal/mol	47.7 °C
GCGTCATGACGC ((((....))))	-30.9 kcal/mol	61.9 °C
GTACGCGGAAACGTGTGC (.((.((....)).)).)	-20.8 kcal/mol	46.2 °C
GGTTTCGGAAACGAAGCC ((.((((....)))).))	-28.2 kcal/mol	51.4 °C
GAAATGGGAAACCATTCC (.(((((....))))).)	-14.8 kcal/mol	31 °C
GATCTGTGGTCAGATC ((((((....))))))	-38.7 kcal/mol	49.6 °C
GTAAGGCGAAAGCCATAC (((.(((....))).)))	-15.3 kcal/mol	44.8 °C
GTCGACGAAAGTCTTGAC ((((((....)))..)))	-15.4 kcal/mol	36.2 °C
GCATGTCGAAAGACTTGC (((.(((....))).)))	-43.8 kcal/mol	54.6 °C
GCATGGCGAAAGCTATGC ((((.((....)).))))	-37.9 kcal/mol	66.6 °C
GACCTGAAAAGGTC (((((....)))))	-27.9 kcal/mol	59 °C

Sequence	folding enthalpy [1]	Tm [2]
GATCGTCCTACGATC ((((((...))))))	-38.6 kcal/mol	56.5 °C
GCTACGCGAAAGCTAAGC (((..((....))..)))	-13.1 kcal/mol	38.8 °C
GCAGGATCGAAAGATTGC (((..(((....))))))	-19.8 kcal/mol	31.4 °C
GACTCCGAAAGGAGGGTC ((((((....)))..)))	-17 kcal/mol	50.8 °C
GCGTGAAGACGC ((((....))))	-23 kcal/mol	58.3 °C
GGAAACGGAAACGTCTCC (((.(((....))).)))	-23.6 kcal/mol	37.2 °C
GTGTGTGGAAACATACGC (.((.((....)).)).)	-29.4 kcal/mol	47 °C
GGAGAACGAAAGTTTTCC (((.(((....))).)))	-29.2 kcal/mol	47.4 °C
GGGCTTGGAAACGAGTCC ((.((.(....).)).))	-32.8 kcal/mol	43.9 °C
GATCTTTGCCAAGATC ((((((....))))))	-29.7 kcal/mol	42.5 °C
GATCATCCCAATGATC ((((((....))))))	-36.2 kcal/mol	48.2 °C
GCGATCGAAAGATAACGC ((((((....)))..)))	-26.2 kcal/mol	44.3 °C
GCCTCGGCGAAAGCCGGC (((..(((....))))))	-4.13 kcal/mol	54.4 °C
GTATGCGAAAGCACTTAC ((((((....)))..)))	-13.1 kcal/mol	35.1 °C
GAGTGAGGAAACTCACCC (.(((((....))))).)	-13.9 kcal/mol	39.4 °C
GATCCGATACCGGATC ((((((....))))))	-29.9 kcal/mol	57 °C
GTAAACGAAAGTTGTTAC ((((((....)))..)))	-10.1 kcal/mol	23.7 °C
GTATACGAAAGTATCTAC ((((((....)))..)))	-18.6 kcal/mol	32.5 °C
GCACGCGAAAGCGCATGC ((((((....)))..)))	-13.6 kcal/mol	43 °C
GATCGTCACTACGATC ((((((....))))))	-46.1 kcal/mol	55 °C
GATCGAATCATCGATC ((((((....))))))	-35.7 kcal/mol	51.9 °C
GCACGGCGAAAGCCCTGC (((.(((....))).)))	-26 kcal/mol	47.3 °C
GCTTGTACGAAAGTAAGC (((..(((....))))))	-24.9 kcal/mol	37.7 °C
GCGTAGCCACGC ((((....))))	-9.67 kcal/mol	58.3 °C

Sequence	folding enthalpy [1]	Tm [2]
GGTGCCGGAAACGGTACC (((.(((....))).)))	-35.8 kcal/mol	64.1 °C
TGGGTGAAAACCCA (((((....)))))	-18.8 kcal/mol	53.5 °C
GTTTCCGAAAGGATGAAC ((((((....)))..)))	-8.12 kcal/mol	25.8 °C
GATCCATCTTTGGATC ((((((....))))))	-37.5 kcal/mol	52.6 °C
GGAACCGAAAGGTGATCC ((((((....)))..)))	-14 kcal/mol	42.8 °C
GACAACGAAAGTTTAGTC ((((((....)))..)))	-16 kcal/mol	30.4 °C
GTCCCTACGAAAGTAGAC (((..(((....))))))	-9.91 kcal/mol	25.9 °C
GGGGGCGAAAGCCAGCCC ((((((....)))..)))	-14.1 kcal/mol	51.8 °C
GGCCACGAAAGTGGCGCC ((((((....)))..)))	-7.19 kcal/mol	65.5 °C
GATCAGAACTCTGATC ((((((....))))))	-37.6 kcal/mol	48.4 °C
GTAGTCGAAAGACGGTAC ((((((....)))..)))	-11.8 kcal/mol	39.2 °C
GGCGTGGGAAACCACGTC (.(((((....))))).)	-21.1 kcal/mol	62.3 °C
GCTGCGACGAAAGTCAGC (((..(((....))))))	-13.4 kcal/mol	51.4 °C
GGGTTTGCGAAAGCACCC (((..(((....))))))	-18.9 kcal/mol	47.3 °C
GCGCCCGAAAGGGACGC ((((((....))).)))	-27.1 kcal/mol	68.1 °C
GTGTTGCGAAAGCATCAC (((.(((....))).)))	-30.7 kcal/mol	54 °C
GGTAGGCGAAAGCCCACC (((.(((....))).)))	-17.1 kcal/mol	51.9 °C
GGGGACGGAAACGCCCCC ((((.((....)).))))	-26.1 kcal/mol	57.9 °C
GCGCTGCCGAAAGGCCGC (((..(((....))))))	-17.8 kcal/mol	58.5 °C
GGCCTCGGAAACGAGGTC (.(((((....))))).)	-28.2 kcal/mol	64.7 °C
GATCCGCTTCGGATC ((((((...))))))	-39 kcal/mol	58.6 °C
GATCCAGCCGTGGATC ((((((....))))))	-41.2 kcal/mol	52.8 °C
GATCGAATACTCGATC ((((((....))))))	-37.5 kcal/mol	49.9 °C
GTATCTCGAAAGAGTAC (((.(((....))))))	-23.5 kcal/mol	39.7 °C

Sequence	folding enthalpy [1]	Tm [2]
GACACCGAAAGGTTGTC ((((((....))).)))	-25.3 kcal/mol	53.2 °C
GCACACGAAAGTGCTTGC ((((((....)))..)))	-20.8 kcal/mol	53.6 °C
GAAACAGGAAACTGCTTC (((.(((....))).)))	-21.9 kcal/mol	31.6 °C
GGCTGTCGAAAGACTGCC (((.(((....))).)))	-41.2 kcal/mol	63 °C
GCGGCCAACCGC ((((....))))	-21.6 kcal/mol	56.2 °C
GCGTTGAACGC ((((...))))	-18.2 kcal/mol	54.1 °C
GCCTTAACGAAAGTTGGC (((..(((....))))))	-26.5 kcal/mol	43.7 °C
GAATACCGAAAGGTTTTC (((.(((....))).)))	-25.7 kcal/mol	39.5 °C
GATCTCGCGGAGATC ((((((...))))))	-35.4 kcal/mol	54.9 °C
GCTAGGCGAAAGCAAAGC (((..((....))..)))	-19.2 kcal/mol	44.3 °C
GTGACCGAAAGGTACAC ((((((....))).)))	-19.4 kcal/mol	49.9 °C
GCGATGGGAAACTGTCGC ((((..(....)..))))	-47.3 kcal/mol	49.2 °C
GAAGCGGGAAACCGCCTC ((.((((....)))).))	-10.8 kcal/mol	36.7 °C
GCGATTCATCGC ((((....))))	-30.1 kcal/mol	58.3 °C
GGGAAGGGAAACCTTCTC (.(((((....))))).)	-23.8 kcal/mol	46.6 °C
GCGAGGCGAAAGCCCTGC ((..(((....)))..))	-11.9 kcal/mol	57.6 °C
GCGTTGGGAAACCGATGC ((.(.((....)).).))	-25.9 kcal/mol	44 °C
GATCCATTTCTGGATC ((((((....))))))	-34.3 kcal/mol	51 °C
GGCAAGCGAAAGCTGCC (((.(((....))))))	-33.4 kcal/mol	68.9 °C
GCCAGTCGAAAGACAGGC (((.(((....))).)))	-29.6 kcal/mol	62.8 °C
GGATCACCGAAAGGTTCC (((..(((....))))))	-13.1 kcal/mol	30.3 °C
